From ChEMBL document CHEMBL3576817, “Synthesis and Evaluation of Conjugates of Novel TLR7 Inert Ligands as Self-Adjuvanting Immunopotentiators” (2015)
Values belong to the compound of their own block, whether it stands above or below them. Calls of active or inactive are those of the source. The calls are words filed in the database; no cut-off is given here.

Legend:
[1] = target: T1, Toll-like receptor 7 (Mus musculus) (UniProt P58681); test: Agonist activity at TLR7 in mouse BMDM assessed as increase in IL-12 production at 2 uM after 24 hrs by ELISA in presence of BSA
T1 sequence (whole entry): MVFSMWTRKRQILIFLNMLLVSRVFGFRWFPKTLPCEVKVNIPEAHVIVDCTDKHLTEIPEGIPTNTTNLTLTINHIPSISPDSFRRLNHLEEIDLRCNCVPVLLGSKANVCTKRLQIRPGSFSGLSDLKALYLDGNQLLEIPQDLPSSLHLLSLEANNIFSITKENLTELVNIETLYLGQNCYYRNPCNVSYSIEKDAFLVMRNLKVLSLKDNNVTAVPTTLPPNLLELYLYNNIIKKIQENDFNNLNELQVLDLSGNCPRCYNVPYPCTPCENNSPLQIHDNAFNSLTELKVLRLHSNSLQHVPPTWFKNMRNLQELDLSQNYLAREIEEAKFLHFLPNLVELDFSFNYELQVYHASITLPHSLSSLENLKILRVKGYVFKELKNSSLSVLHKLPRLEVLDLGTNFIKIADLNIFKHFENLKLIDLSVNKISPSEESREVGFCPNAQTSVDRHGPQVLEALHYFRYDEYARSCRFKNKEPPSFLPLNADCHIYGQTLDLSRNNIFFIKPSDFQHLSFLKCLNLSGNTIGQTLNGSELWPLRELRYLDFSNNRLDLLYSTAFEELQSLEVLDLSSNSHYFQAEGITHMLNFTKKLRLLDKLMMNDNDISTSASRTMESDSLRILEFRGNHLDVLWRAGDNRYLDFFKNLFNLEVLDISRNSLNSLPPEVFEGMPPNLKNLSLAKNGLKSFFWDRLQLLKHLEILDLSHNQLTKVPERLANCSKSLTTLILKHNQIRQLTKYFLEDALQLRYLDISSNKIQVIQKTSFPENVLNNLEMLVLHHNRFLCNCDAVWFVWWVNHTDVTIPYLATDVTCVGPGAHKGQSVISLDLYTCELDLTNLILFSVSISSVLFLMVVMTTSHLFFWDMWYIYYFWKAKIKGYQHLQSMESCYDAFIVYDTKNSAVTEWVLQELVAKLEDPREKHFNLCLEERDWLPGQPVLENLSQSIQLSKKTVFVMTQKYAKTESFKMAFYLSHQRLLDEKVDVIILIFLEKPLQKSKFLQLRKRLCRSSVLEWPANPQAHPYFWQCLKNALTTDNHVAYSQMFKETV
Method in brief: (§1)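 BMDM from wild-type or TLR7−/− mice were seeded at 1 × 10^6/mL. They were incubated 24 h with 2 μM antigen conjugates, with the free ligand at 10 μM. IL-12 in culture supernatants was measured by ELISA. Data are mean ± SEM of triplicates from one of three independent experiments. Only material with endotoxin <5 EU/mg was used.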

[2] = target: T1, Toll-like receptor 7 (Mus musculus); test: Agonist activity at TLR7 in mouse BMDM assessed as increase in IL-12 production at 2 uM after 24 hrs by ELISA in presence of OVA; method in brief: as §1
Mus musculus [3] = test: Immunostimulatory activity in C57BL/6 mouse assessed as increase in IFN-gamma level in serum at 0.18 umol, iv after 2 to 6 hrs by luminex bead microassay in presence of MSA relative to control; assay type: functional, organism-based
Method in brief: (§2)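 C57BL/6 mice (n = 5 per group) received 0.18 μmol intravenously. Serum was collected at set times after injection, and IFN-γ and IL-12 were measured by Luminex assay against saline-treated controls. Data are mean ± SEM of two independent experiments.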

Mus musculus [4] = test: Immunostimulatory activity in C57BL/6 mouse assessed as increase in IgG1 level in serum at 5 nmol, sc administered every 7 days measured up to 30 days by ELISA; assay type: functional, organism-based
Method in brief: (§3)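 Mice were immunized with antigen, free ligand or conjugate, and serum was collected every 7 days from day 0 to day 30. BSA- or OVA-specific IgG1 and IgG2a were measured by ELISA. Data are mean ± SEM of triplicate from one of three independent experiments.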

Mus musculus [5] = test: Immunostimulatory activity in C57BL/6 mouse assessed as increase in IgG1 level in serum at 0.83 nmol, sc administered every 7 days measured up to 30 days by ELISA in presence of BSA; assay type: functional, organism-based; method in brief: as §3
Mus musculus [6] = species on record: Mus musculus; test: Immunostimulatory activity in BALB/c mouse splenocytes assessed as induction of IFN-gamma production at 10 uM after 24 hrs by ELISA in presence of OVA relative to GD2; assay type: functional, Splenocyte
Method in brief: (§4)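 Mouse splenocytes were seeded at 1 × 10^6/mL and incubated 24 h with serial dilutions of free ligand or conjugates. Antigen and conjugate concentrations were scaled for conjugation ratio: one-sixth for BSA, one-fifth for OVA and MSA, equal for MG7, one-quarter for thymosin. Supernatant IFN-γ and IL-12 were measured by ELISA and expressed as conjugated/free ligand ratios. Data are triplicates from one of three experiments.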

Mus musculus [7] = test: Immunostimulatory activity in C57BL/6 mouse assessed as increase in IgG2a level in serum at 5 nmol, sc administered every 7 days measured up to 30 days by ELISA; assay type: functional, organism-based; method in brief: as §3
Mus musculus [8] = test: Immunostimulatory activity in C57BL/6 mouse assessed as increase in IFN-gamma level in serum at 0.18 umol, iv after 2 to 6 hrs by luminex bead microassay in presence of OVA relative to control; assay type: functional, organism-based; method in brief: as §2
[9] = target: T1, Toll-like receptor 7 (Mus musculus); test: Agonist activity at TLR7 in mouse BMDM assessed as increase in IL-12 production at 2 uM after 24 hrs by ELISA in presence of MG7; method in brief: as §1
Mus musculus [10] = species on record: Mus musculus; test: Immunostimulatory activity in BALB/c mouse splenocytes assessed as induction of IFN-gamma production at 10 uM after 24 hrs by ELISA in presence of MG7 relative to GD2; assay type: functional, Splenocyte; method in brief: as §4
Mus musculus [11] = species on record: Mus musculus; test: Immunostimulatory activity in BALB/c mouse splenocytes assessed as induction of IL-12 production at 10 uM after 24 hrs by ELISA in presence of BSA relative to GD2; assay type: functional, Splenocyte; method in brief: as §4
Mus musculus [12] = species on record: Mus musculus; test: Immunostimulatory activity in BALB/c mouse splenocytes assessed as induction of IL-12 production at 10 uM after 24 hrs by ELISA in presence of thymosin relative to GD2; assay type: functional, Splenocyte; method in brief: as §4
Mus musculus [13] = test: Immunostimulatory activity in C57BL/6 mouse assessed as increase in IFN-gamma level in serum at 0.18 umol, iv after 2 to 6 hrs by luminex bead microassay in presence of MG7 relative to control; assay type: functional, organism-based; method in brief: as §2
Mus musculus [14] = species on record: Mus musculus; test: Immunostimulatory activity in BALB/c mouse splenocytes assessed as induction of IFN-gamma production at 10 uM after 24 hrs by ELISA in presence of MSA relative to GD2; assay type: functional, Splenocyte; method in brief: as §4
Mus musculus [15] = species on record: Mus musculus; test: Immunostimulatory activity in BALB/c mouse splenocytes assessed as induction of IFN-gamma production at 10 uM after 24 hrs by ELISA in presence of thymosin relative to GD2; assay type: functional, Splenocyte; method in brief: as §4
Mus musculus [16] = species on record: Mus musculus; test: Immunostimulatory activity in BALB/c mouse splenocytes assessed as induction of IL-12 production at 10 uM after 24 hrs by ELISA in presence of MG7 relative to GD2; assay type: functional, Splenocyte; method in brief: as §4
Mus musculus [17] = species on record: Mus musculus; test: Immunostimulatory activity in BALB/c mouse splenocytes assessed as induction of IL-12 production at 10 uM after 24 hrs by ELISA in presence of MSA relative to GD2; assay type: functional, Splenocyte; method in brief: as §4
[18] = target: T1, Toll-like receptor 7 (Mus musculus); test: Agonist activity at TLR7 in mouse BMDM assessed as increase in IL-12 production at 2 uM after 24 hrs by ELISA in presence of MSA; method in brief: as §1
Mus musculus [19] = test: Immunostimulatory activity in C57BL/6 mouse assessed as increase in IgG2a level in serum at 1 nmol, sc administered every 7 days measured up to 30 days by ELISA in presence of OVA; assay type: functional, organism-based; method in brief: as §3
Mus musculus [20] = species on record: Mus musculus; test: Immunostimulatory activity in BALB/c mouse splenocytes assessed as induction of IL-12 production at 10 uM after 24 hrs by ELISA in presence of OVA relative to GD2; assay type: functional, Splenocyte; method in brief: as §4
Mus musculus [21] = test: Immunostimulatory activity in C57BL/6 mouse assessed as increase in IgG1 level in serum at 1 nmol, sc administered every 7 days measured up to 30 days by ELISA in presence of OVA; assay type: functional, organism-based; method in brief: as §3
[22] = target: T1, Toll-like receptor 7 (Mus musculus); test: Agonist activity at TLR7 in mouse BMDM assessed as increase in IL-12 production at 2 uM after 24 hrs by ELISA in presence of thymosin; method in brief: as §1
Mus musculus [23] = test: Immunostimulatory activity in C57BL/6 mouse assessed as increase in IFN-gamma level in serum at 0.18 umol, iv after 2 to 6 hrs by luminex bead microassay in presence of thymosin relative to control; assay type: functional, organism-based; method in brief: as §2
Mus musculus [24] = test: Immunostimulatory activity in C57BL/6 mouse assessed as increase in IFN-gamma level in serum at 0.18 umol, iv after 2 to 6 hrs by luminex bead microassay in presence of BSA relative to control; assay type: functional, organism-based; method in brief: as §2
Mus musculus [25] = species on record: Mus musculus; test: Immunostimulatory activity in BALB/c mouse splenocytes assessed as induction of IFN-gamma production at 10 uM after 24 hrs by ELISA in presence of BSA relative to GD2; assay type: functional, Splenocyte; method in brief: as §4
Mus musculus [26] = test: Immunostimulatory activity in C57BL/6 mouse assessed as increase in IgG2a level in serum at 0.83 nmol, sc administered every 7 days measured up to 30 days by ELISA in presence of BSA; assay type: functional, organism-based; method in brief: as §3
Mus musculus [27] = test: Immunostimulatory activity in C57BL/6 mouse assessed as increase in IFN-gamma level in serum at 0.18 umol, iv after 2 to 48 hrs by luminex bead microassay relative to control; assay type: functional, organism-based; method in brief: as §2
Mus musculus [28] = test: Immunostimulatory activity in C57BL/6 mouse assessed as increase in IFN-gamma level in serum at 0.18 umol, iv at 2 hrs by luminex bead microassay relative to control; assay type: functional, organism-based; method in brief: as §2
Mus musculus [29] = species on record: Mus musculus; test: Immunostimulatory activity in BALB/c mouse splenocytes assessed as induction of IFN-gamma production at 10 uM after 24 hrs by ELISA relative to GD2; assay type: functional, Splenocyte; method in brief: as §4
Mus musculus [30] = species on record: Mus musculus; test: Immunostimulatory activity in BALB/c mouse splenocytes assessed as induction of IL-12 production at 10 uM after 24 hrs by ELISA relative to GD2; assay type: functional, Splenocyte; method in brief: as §4

Activity [1]: Active
Activity [2]: Active
Activity [9]: Active
Activity [18]: Active
Activity [22]: Active
SMILES: COCCOc1nc(N)c2nc(O)n(CCCC(=O)O)c2n1
Activity (Mus musculus [3]): Active
Activity (Mus musculus [4]): inactive
Activity (Mus musculus [5]): Active
fold change (FC) (Mus musculus [6]): 73
Activity (Mus musculus [7]): inactive
Activity (Mus musculus [8]): Active
fold change (FC) (Mus musculus [10]): 550
fold change (FC) (Mus musculus [11]): 16
fold change (FC) (Mus musculus [12]): 409
Activity (Mus musculus [13]): Active
fold change (FC) (Mus musculus [14]): 575
fold change (FC) (Mus musculus [15]): 1511
fold change (FC) (Mus musculus [16]): 52
fold change (FC) (Mus musculus [17]): 42
Activity (Mus musculus [19]): Active
fold change (FC) (Mus musculus [20]): 175
Activity (Mus musculus [21]): Active
Activity (Mus musculus [23]): Active
Activity (Mus musculus [24]): Active
fold change (FC) (Mus musculus [25]): 488
Activity (Mus musculus [26]): Active
Activity (Mus musculus [27]): inactive

SMILES: COCCOc1nc(N)c2nc(O)n(Cc3ccc(C=O)cc3)c2n1
Activity (Mus musculus [28]): Active
fold change (FC) (Mus musculus [29]): 524
fold change (FC) (Mus musculus [30]): 61
Activity (Mus musculus [27]): inactive
